Assay outcomes from PubChem.
Compounds with a hit are over-represented: about 1.8% of the library has one in this group of screens.
NPY Y2 blocker: antagonists of human neuropeptide Y receptor Y2; P49146; NPY-Y2 expressing cells, antagonist mode; inhibition, % at 2.7 µM; hit rate 0.99% among 140,000; AID 793; in the data active = inhibition above about 17%
Target sequence (P49146 whole entry, looked up): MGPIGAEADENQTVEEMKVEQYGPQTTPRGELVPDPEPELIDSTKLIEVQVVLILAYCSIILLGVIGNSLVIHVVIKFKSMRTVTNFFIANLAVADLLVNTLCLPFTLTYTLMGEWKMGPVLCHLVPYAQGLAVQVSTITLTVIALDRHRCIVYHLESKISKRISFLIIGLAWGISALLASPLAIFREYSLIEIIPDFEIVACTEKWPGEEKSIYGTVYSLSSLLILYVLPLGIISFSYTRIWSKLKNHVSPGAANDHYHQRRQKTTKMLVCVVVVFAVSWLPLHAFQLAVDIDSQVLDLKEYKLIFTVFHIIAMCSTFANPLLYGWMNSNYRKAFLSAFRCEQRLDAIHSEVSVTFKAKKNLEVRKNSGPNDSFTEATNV
NPY Y1 blocker: blocks the human neuropeptide Y Y1 receptor; HEK293-CNG Y1 cells, membrane potential fluorescence; NPY at EC95, then isoproterenol; inhibition, % at 3.6 µM; hit rate 1% among 200,000;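 active = inhibition above the campaign mean inhibition of all tested compounds plus 3 SD, cut at about 20% in these data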
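Assay system: HEK293 cells with Y1 receptor plus CNG channel | Probe or stimulus: NPY (25 nM), isoproterenol (1 µM), Ro 20-1724 (25 µM) | Timing: Compound incubation 1 h at room temperature, readout 45 min post-stimulation | Measured by: Membrane-potential fluorescent dye readout | Benchmarks: High control isoproterenol alone, low control NPY with isoproterenol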
NPY2 pot ag: potentiates or activates human NPY-Y2 receptor; activation, % at 3.6 µM; hit rate 0.45% among 220,000; AID 1359; cells expressing NPY-Y2, potentiator/agonist read-out; P49146; in the data active = activation above about 27%;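 note: cells stimulated with NPY near EC25 plus isoproterenol at EC100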
NPY-Y1 PAM-ag: potentiates or activates human NPY-Y1 receptor; P25929; NPY-Y1 expressing cells, potentiator/agonist activation; activation, % at 3.6 µM; hit rate 0.37% among 220,000; in the data active = activation above about 33%, passing the limit was not always enough;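 note: cells stimulated with NPY at EC10 then isoproterenol at EC100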
NPY-Y1 pot conf: human NPY-Y1 potentiation or agonism, confirmation | shares compounds with NPY-Y1 PAM-ag | cell-based NPY-Y1 potentiator/agonist assay | activation, % at 3.6 µM | hit rate 20% among 280 | AID 1546; in the data active = activation above about 45%;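 note: cells challenged with NPY at its EC10 plus isoproterenol stimulus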
NPY-Y2 counter: NPY-Y2 potentiation or agonism as NPY-Y1 counter-screen; shares compounds with NPY-Y1 PAM-ag; HEK293-CNG cells, membrane-potential fluorescence (FLIPR), 1536-well; activation, % at 3.6 µM; hit rate 20% among 280; in the data active = activation above about 33%
NPY-Y1 ag: counter-screen for NPY-Y1 potentiators: agonists of human NPY-Y1; activation, % at 3.6 µM; hit rate 50% among 280; AID 1697; shares compounds with NPY-Y1 PAM-ag; HEK293 Y1-CNGC, membrane potential fluorescence, agonist mode;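 active = percent activation above the mean of DMSO-only control wells plus 3 SD of those wells, cut at about 18% in these data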;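 note: cells challenged with isoproterenol plus Ro 20-1724 with no NPY in test wells; Y1 agonism lowers isoproterenol-driven cAMP and reduces probe fluorescence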
NPY-Y2 agonist: counter-screen for NPY-Y1 potentiators or agonists: agonists of NPY-Y2. activation, % at 3.6 µM. HEK293 Y2-CNGC, membrane potential fluorescence, agonist mode. hit rate 67% among 280. AID 1698. shares compounds with NPY-Y1 PAM-ag;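 active = activation above the solvent-only control wells' mean plus 3 SD, cut at about 11% in these data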;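 note: agonism lowers cAMP so well fluorescence drops in active wells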
CNGC inh 2: blocks cyclic nucleotide gated channel in NPY-Y1 counter-screen | hit rate 42% among 280 | AID 1704 | inhibition, % at 3.6 µM | HEK293-CNG parental, isoproterenol cAMP, membrane potential fluorescence | shares compounds with NPY-Y1 PAM-ag;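 active = inhibition above the mean of stimulated solvent-only control wells plus 3 SD, cut at about 22% in these data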
A number is an active result; 0 = inactive; - = no result shown.

SMILES	NPY Y2 blocker	NPY Y1 blocker	NPY2 pot ag	NPY-Y1 PAM-ag	NPY-Y1 pot conf	NPY-Y2 counter	NPY-Y1 ag	NPY-Y2 agonist	CNGC inh 2
CCN1CCN(C(CNS(=O)(=O)c2cccs2)c2cccnc2)CC1 (stereo unspecified)	-	-	0	0	-	-	-	-	-
COc1cccc(OCc2nc(-c3ccc(Br)o3)no2)c1	-	0	0	0	-	-	-	-	-
Cc1ccc(S(=O)(=O)N(C)c2c(C)ccc(S(=O)(=O)NC(C)(C)C)c2C)cc1	-	0	0	0	-	-	-	-	-
O=C1c2ccccc2C(=O)c2c([N+](=O)[O-])ccc(O)c21	-	-	0	52	0	43	29	33	36
O=C1OCCC1Sc1nc2ccccc2s1 (stereo unspecified)	0	0	0	0	-	-	-	-	-
CC(C)(C)c1ccc(Oc2ccc(N)cn2)cc1	-	-	0	49	0	40	20	40	34
CCN1/C(=C/c2ccc3cc(C)ccc3[n+]2CC)Sc2ccccc21	0	0	0	0	-	-	-	-	-
O=C(Nc1nc2ccccc2n1CCOc1ccccc1)c1ccco1	0	0	0	0	-	-	-	-	-
O=C(NC(=S)Nc1ccc(CN2CCCCC2)cc1)c1ccco1	-	0	0	0	-	-	-	-	-
CCC(CC)c1nn2c(N)c(/C=C3\C=Nc4ccccc43)c(=O)nc2s1	-	-	0	73	95	82	97	85	46
Oc1ccccc1Cn1c(-c2ccccc2O)nc2ccccc21	0	0	0	38.7	0	0	27.3	25.9	0
CCCn1cc(CN2CCC(N3CCC(C(=O)N4CCOCC4)CC3)CC2)c(C)n1	-	-	0	0	-	-	-	-	-
CC(C(=O)NCCCc1ccccc1)c1ccc([N+](=O)[O-])cc1 (stereo unspecified)	-	0	0	0	-	-	-	-	-
CC(=O)c1ccccc1OCC(O)CN1CCN(CCN2C(=O)c3cccc4cccc(c34)C2=O)CC1 (stereo unspecified)	-	0	0	36.5	0	0	0	20.0	0
Cc1cc(C)c(C#N)c(N2CCN(Cc3ccccc3)CC2)n1	0	0	0	77.6	0	0	0	0	0
CC1CCC(C(C)C)C(OCC(O)CNC(C)c2ccccc2)C1 (stereo unspecified)	-	0	0	43.0	0	38.5	45.5	42.4	0
O=C(c1ccc2c(c1)OCO2)C1CCCN(Cc2cc(F)ccc2-n2cccn2)C1 (stereo unspecified)	-	0	0	0	-	-	-	-	-
Nc1nnnn1CC(=O)N/N=C/c1ccccn1	-	-	0	0	-	-	-	-	-
O=C(Nc1ccc(F)cc1)C1C2CCC3C(CCC21)C3(Cl)Cl (stereo unspecified)	-	-	0	52	0	0	0	0	0
COc1ccc(CNC(=O)c2c(O)c3cccc4c3n(c2=O)CCC4)cc1OC	0	0	0	34.8	0	0	0	0	0
Cc1c(Cl)ccc2c1NC(=O)[C@]21[C@@H]2C(=O)N(Cc3ccccc3)C(=O)[C@@H]2[C@@H]2CCCN21	0	0	0	32	0	0	0	11	0
Cc1ccc2cc3c(NC(=O)C(C)C)nn(C)c3nc2c1	0	0	0	37	0	0	0	0	0
CC(CC(=O)Nc1ncc([N+](=O)[O-])s1)c1ccccc1 (stereo unspecified)	-	0	0	0	-	-	-	-	-
COc1ccc(CNC(=O)CSc2nc3cccnc3s2)cc1	-	-	0	0	-	-	-	-	-
COC(=O)CSc1nc2ccc(N)cc2s1	-	0	0	45	92	67	71	64	85
SMILES	NPY Y2 blocker	NPY Y1 blocker	NPY2 pot ag	NPY-Y1 PAM-ag	NPY-Y1 pot conf	NPY-Y2 counter	NPY-Y1 ag	NPY-Y2 agonist	CNGC inh 2
Cc1cc(C)n(C(=O)/C(C#N)=N/Nc2cc(Cl)cc(Cl)c2)n1	-	0	0	0	-	-	-	-	-
CC1CCN(c2ncnc3ccccc23)CC1	0	0	0	40	0	0	0	0	0
CC(OC(=O)c1ccncc1)C(=O)Nc1ccc([N+](=O)[O-])cc1Cl (stereo unspecified)	-	0	0	0	-	-	-	-	-
O=C(Nc1ccc(Cl)cc1Cl)NC1CCN(S(=O)(=O)c2ccc(F)cc2)CC1	-	-	0	48	0	0	18	13	0
Cc1ccc(SCc2cc(=O)n(C)[nH]2)cc1	-	0	0	0	-	-	-	-	-
CCOCCOC(=O)COc1ccc(N2C(=O)c3ccccc3C2=O)cc1	0	0	0	44.2	82.7	54.8	62.8	43.9	80.0
N/C(=N\OC(=O)/C=C/c1ccccc1)c1ccccc1	0	0	0	105	0	0	0	0	0
Cc1ccc(N2C(=S)NC3c4cc(Cl)ccc4OC2(C)C3C(=O)N(C)C)cc1 (stereo unspecified)	-	0	0	35	74	44	51	47	51
NS(=O)(=O)c1cc(C(=O)N=Nc2c(O)[nH]c3ccccc23)ccc1Cl	-	-	0	0	-	-	-	-	-
CN(C)C(=O)CSc1nc(-c2ccccc2)nc2c1CCCC2	0	0	0	0	-	-	-	-	-
O=C(CSCC(=O)N1CCCCC1)Nc1nc(-c2ccccc2)c(-c2ccccc2)s1	0	0	0	0	-	-	-	-	-
Cc1nc(-c2cccc(-c3noc(C)n3)c2)no1	0	0	0	38	0	0	0	0	0
N#C/C(=C(/O)c1ccc([N+](=O)[O-])s1)c1nc2ccccc2[nH]1	-	-	0	48	0	0	0	28	0
O=C(Cc1ccccc1)NCCC1=CCCCC1	0	0	0	0	-	-	-	-	-
CC1CCN(CC(O)COC2CC(C)CCC2C(C)C)CC1 (stereo unspecified)	-	0	0	41.3	0	0	0	15.7	0
O=C(Nc1ccc(OC(F)F)c(Cl)c1)c1ccccn1	-	0	0	39	0	0	0	0	0
Clc1ccc(-[n+]2c(-c3cccc(Br)c3)[nH]c3nc4ccccc4nc32)cc1	-	-	0	51.2	49.8	46.9	0	36.4	0
Cc1cc(OC(F)F)ccc1NC(=O)Nc1ccc([N+](=O)[O-])cc1	0	0	0	59	0	0	25	28	31
O=C1CSC(c2ccccc2Cl)N1 (stereo unspecified)	-	0	0	0	-	-	-	-	-
CSc1sc(C(=O)Nc2ccc(F)cc2F)c2c1C=CCC2	-	-	0	0	-	-	-	-	-
CCCNc1cc(=S)nc(N)[nH]1	-	-	0	0	-	-	-	-	-
COc1ccc(-c2nc(C#N)c(NCCc3ccccc3)o2)cc1OC	0	0	0	0	-	-	-	-	-
COc1cc2cc(CN(CCc3cccc(C)c3)C(=S)NCCCN3CCOCC3)c(=O)[nH]c2cc1OC	-	0	0	0	-	-	-	-	-
CCCCCCCCCCCCCCCCn1cc[n+](CC(C)=O)c1	-	0	0	58	58	0	38	19	28
CCOC(=O)N1CCN(C(=O)CN(C2CCCCC2)S(=O)(=O)c2c(C)cc(C)cc2C)CC1	0	0	0	71	0	0	0	0	0
COc1cc2c(cc1NC(=O)C(C)OC(=O)C1CC(=O)N(Cc3ccco3)C1)oc1ccccc12 (stereo unspecified)	0	0	0	123.9	0	0	0	15.9	0
